# Laboratory results published in ChEMBL document CHEMBL3272008, “Synthesis and biological actions of 2-substituted quinolizidines” (J Med Chem, 1976).
# Calls of active or inactive are those of the source. The rule behind the calls is not given here.
# Experiments:
# Mus musculus [1] = assay: Depression of forced motor activity in Swiss-Webster mouse at 50 mg/kg, ip after 30 mins by rotarod test relative to control; assay type: functional; conditions: route intraperitoneal
# Summary of the method: (§1)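 Mice were dosed ip with vehicle or compound dissolved in a minimum of 1.5 M NaH2PO4 and diluted with water. On the rotarod, speed was 4 rpm for 30 sec, then 6 rpm for 30 sec, then increased every 30 sec up to a maximum of 50 rpm until the fall. Each mouse had four trials, two per day on two consecutive days, spaced 4–6 hr apart. The fourth trial was run 30 min after dosing. The read-out was trial time (sec) as % of control, with significance by Student's t test (p < 0.05).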
# Mus musculus [2] = assay: Depression of forced motor activity in Swiss-Webster mouse at 12.5 mg/kg, ip after 30 mins by rotarod test relative to control; assay type: functional; conditions: route intraperitoneal; summary of the method: as §1
# Mus musculus [3] = assay: Depression of spontaneous motor activity in ip dosed Swiss-Webster mouse by photocell cage test relative to control; assay type: functional, organism-based
# Summary of the method: (§2)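 Compound was dissolved in minimal 1.5 M NaH2PO4, diluted with water and given ip. Two mice given the same dose went into each of three photocell actophotometer cages 10 min after the rotarod test started. Counts were taken over 15 min, starting 5 min after placement. A factorial design across cages cancelled differences between units. Results were given as % of control, with significance by Student's t test (p < 0.05).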
# Mus musculus [4] = assay: Depression of forced motor activity in Swiss-Webster mouse at 25 mg/kg, ip after 30 mins by rotarod test relative to control; assay type: functional; conditions: route intraperitoneal; summary of the method: as §1
# [5] = Acute toxicity in ip dosed Swiss-Webster mouse administered as single dose after 7 days; assay type: organism-based; conditions: in vivo
# Summary of the method: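 Mice given a single ip dose at each of four dose levels; lethality followed over 7 days; LD50 with 95% confidence limits estimated by the method of Weil. Compounds dissolved in minimal 1.5 M NaH2PO4, diluted with water; haloperidol in minimal 50% (w/v) tartaric acid-water.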
# Mus musculus [6] = assay: Depression of spontaneous motor activity in Swiss-Webster mouse at 25 mg/kg, ip by photocell cage test relative to control; assay type: functional; conditions: route intraperitoneal; summary of the method: as §2
# Mus musculus [7] = assay: Depression of spontaneous motor activity in Swiss-Webster mouse at 50 mg/kg, ip by photocell cage test relative to control; assay type: functional; conditions: route intraperitoneal; summary of the method: as §2
# Mus musculus [8] = assay: Depression of spontaneous motor activity in Swiss-Webster mouse at 12.5 mg/kg, ip by photocell cage test relative to control; assay type: functional; conditions: route intraperitoneal; summary of the method: as §2
# Mus musculus [9] = assay: Depression of forced motor activity in Swiss-Webster mouse at 60 mg/kg, ip after 30 mins by rotarod test relative to control; assay type: functional; conditions: route intraperitoneal
# Summary of the method: (§3)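 Rotarod in mice: rod at 4 rpm for 30 sec, 6 rpm next 30 sec, then stepped up every 30 sec (max 50 rpm) until fall. Six mice at a time, four trials (two per day, 4–6 hr apart, two consecutive days); vehicle or compound ip 30 min before fourth trial. Time on rod as % of control; Student's t test, p < 0.05.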
# Rattus norvegicus [10] = assay: Reduction in startle response in Wistar rat at 20 mg/kg, ip after 0.5 to 1 hr; assay type: functional, organism-based; design: dose 20 mg/kg
# Summary of the method: (§4)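 Male Wistar rats (175–225 g) were injected ip, with three treated rats and one control per dose. Compounds were in minimal 1.5 M NaH2PO4 diluted with water; the reference drug was in minimal 50% (w/v) tartaric acid-water. Gross behavior was observed. Respiratory rate, heart rate, rectal temperature and pupil size were measured at time points after dosing.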
# Rattus norvegicus [11] = assay: Reduction of heart rate in Wistar rat at 1 to 6 mg/kg, ip after 0.5 to 1 hr; assay type: functional, organism-based; conditions: 20 mg/kg, in the assay text read “20 mg/kg” for “1 to 6 mg/kg”; summary of the method: as §4
# Rattus norvegicus [12] = assay: Reduction in grip strength in Wistar rat at 20 mg/kg, ip after 0.5 to 1 hr; assay type: functional, organism-based; design: dose 20 mg/kg; summary of the method: as §4
# Rattus norvegicus [13] = assay: Depression of motor activity in Wistar rat at 20 mg/kg, ip after 0.5 to 1 hr; assay type: functional, organism-based; design: dose 20 mg/kg; summary of the method: as §4
# Rattus norvegicus [14] = assay: Induction of ptosis in Wistar rat at 20 mg/kg, ip after 10 mins to 3 hrs; assay type: functional, organism-based; design: dose 20 mg/kg; summary of the method: as §4
# Rattus norvegicus [15] = assay: Reduction of respiration rate in Wistar rat at 1 to 6 mg/kg, ip after 0.5 to 1 hr; assay type: functional, organism-based; conditions: 20 mg/kg, in the assay text read “20 mg/kg” for “1 to 6 mg/kg”; summary of the method: as §4
# Rattus norvegicus [16] = assay: Reduction in body temperature in Wistar rat at 20 mg/kg, ip relative to control; assay type: functional; conditions: route intraperitoneal; summary of the method: as §4
# Mus musculus [17] = assay: Depression of spontaneous motor activity in Swiss-Webster mouse at 60 mg/kg, ip by photocell cage test relative to control; assay type: functional; conditions: route intraperitoneal
# Summary of the method: (§5)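 Spontaneous activity in three photocell cages: two mice given the same ip dose placed per cage 10 min after rotarod start; 15-min count begun 5 min after placement. Each dose run in factorial design across all three cages to offset unit sensitivity. Counts expressed as % of control; Student's t test, p < 0.05.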
# Mus musculus [18] = assay: Depression of forced motor activity in ip dosed Swiss-Webster mouse after 30 mins by rotarod test relative to control; assay type: functional, organism-based; summary of the method: as §1
# Mus musculus [19] = assay: Depression of spontaneous motor activity in Swiss-Webster mouse at 30 mg/kg, ip by photocell cage test relative to control; assay type: functional; conditions: route intraperitoneal; summary of the method: as §5
# Mus musculus [20] = assay: Depression of spontaneous motor activity in Swiss-Webster mouse at 15 mg/kg, ip by photocell cage test relative to control; assay type: functional; conditions: route intraperitoneal; summary of the method: as §5
# Mus musculus [21] = assay: Depression of forced motor activity in Swiss-Webster mouse at 30 mg/kg, ip after 30 mins by rotarod test relative to control; assay type: functional; conditions: route intraperitoneal; summary of the method: as §3
# Mus musculus [22] = assay: Depression of forced motor activity in Swiss-Webster mouse at 15 mg/kg, ip after 30 mins by rotarod test relative to control; assay type: functional; conditions: route intraperitoneal; summary of the method: as §3
# Rattus norvegicus [23] = assay: Reduction in rectal temperature in Wistar rat at 25 mg/kg, ip relative to control; assay type: functional; conditions: route intraperitoneal; summary of the method: as §4
# Mus musculus [24] = assay: Depression of forced motor activity in Swiss-Webster mouse at 6.25 mg/kg, ip after 30 mins by rotarod test relative to control; assay type: functional; conditions: route intraperitoneal; summary of the method: as §1
# Rattus norvegicus [25] = assay: Reduction in heart rate in Wistar rat at 25 mg/kg, ip; assay type: functional, organism-based; design: dose 25 mg/kg; summary of the method: as §4
# Rattus norvegicus [26] = assay: Induction of ptosis in Wistar rat at 25 mg/kg, ip after 2 hrs; assay type: functional, organism-based; design: dose 25 mg/kg; summary of the method: as §4
# Rattus norvegicus [27] = assay: Increase in salivation in Wistar rat at 25 mg/kg, ip after 0.5 to 1 hr; assay type: functional, organism-based; design: dose 25 mg/kg; summary of the method: as §4
# Rattus norvegicus [28] = assay: Induction of ptosis in Wistar rat at 25 mg/kg, ip after 0.5 to 1 hr; assay type: functional, organism-based; design: dose 25 mg/kg; summary of the method: as §4
# Mus musculus [29] = assay: Acute toxicity in ip dosed Swiss-Webster mouse assessed as intense and prolonged convulsions administered as single dose after 72 hrs; assay type: organism-based; conditions: in vivo
# Rattus norvegicus [30] = assay: Increase in salivation in Wistar rat at 25 mg/kg, ip after 2 hrs; assay type: functional, organism-based; design: dose 25 mg/kg; summary of the method: as §4
# Rattus norvegicus [31] = assay: Reduction in respiratory rate in Wistar rat at 25 mg/kg, ip; assay type: functional, organism-based; design: dose 25 mg/kg; summary of the method: as §4
# Mus musculus [32] = assay: Depression of spontaneous motor activity in Swiss-Webster mouse at 6.25 mg/kg, ip by photocell cage test relative to control; assay type: functional; conditions: route intraperitoneal; summary of the method: as §2
# Rattus norvegicus [33] = assay: Depression of motor activity in Wistar rat at 25 mg/kg, ip; assay type: functional, organism-based; design: dose 25 mg/kg; summary of the method: as §4
# Mus musculus [34] = assay: Depression of forced motor activity in Swiss-Webster mouse at 5 mg/kg, ip after 30 mins by rotarod test relative to control; assay type: functional; conditions: route intraperitoneal; summary of the method: as §3
# Rattus norvegicus [35] = assay: Increase in motor activity in Wistar rat at 5 to 30 mg/kg, ip; assay type: functional, organism-based
# Summary of the method: (§6)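 Male Wistar rats (175–225 g) dosed ip (vehicle dilute NaH2PO4 in water). Gross behaviour observed; respiratory rate, heart rate, rectal temperature and pupil size measured. Three treated rats per dose compared with one control.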
# Mus musculus [36] = assay: Depression of spontaneous motor activity in Swiss-Webster mouse at 10 mg/kg, ip by photocell cage test relative to control; assay type: functional; conditions: route intraperitoneal; summary of the method: as §5
# Mus musculus [37] = assay: Depression of forced motor activity in Swiss-Webster mouse at 10 mg/kg, ip after 30 mins by rotarod test relative to control; assay type: functional; conditions: route intraperitoneal; summary of the method: as §3
# Rattus norvegicus [38] = species on record: Rattus norvegicus; assay: Increase in heart rate in Wistar rat; assay type: functional, organism-based; summary of the method: as §6
# Rattus norvegicus [39] = species on record: Rattus norvegicus; assay: Reduction in respiration rate in Wistar rat; assay type: functional, organism-based; summary of the method: as §6
# Mus musculus [40] = assay: Depression of spontaneous motor activity in Swiss-Webster mouse at 5 mg/kg, ip by photocell cage test relative to control; assay type: functional; conditions: route intraperitoneal; summary of the method: as §5
SMILES,Activity (Mus musculus [2]) [%],Activity (Mus musculus [3]),Activity (Mus musculus [4]) [%],LD50 at 168 h [5] [mg/kg],Activity (Mus musculus [6]) [%],Activity (Mus musculus [8]) [%],Activity (Mus musculus [9]) [%],Activity (Mus musculus [17]) [%],Activity (Mus musculus [18]),Activity (Mus musculus [19]) [%],Activity (Mus musculus [20]) [%],Activity (Mus musculus [21]) [%],Activity (Mus musculus [22]) [%],further results
"O[C@]1(c2cccc(C(F)(F)F)c2)CCN2CCCCC2C1 (single isomer, unassigned)",107.2,Dose-dependent effect,98.1,137,45.1,70.3,–,–,–,–,–,–,–,Activity (Mus musculus [1]): 56.6%; Activity (Mus musculus [7]): 35.4%
"O=C(c1ccc(F)cc1)[C@@H]1CCN2CCCC[C@@H]2C1 (single isomer, unassigned)",–,Dose-dependent effect,–,193,–,–,4.8,0,Dose-dependent effect,9.6,2.5,15.2,26.5,Activity (Rattus norvegicus [10]): Active; Activity (Rattus norvegicus [11]): Active; Activity (Rattus norvegicus [12]): Active; Activity (Rattus norvegicus [13]): Active; Activity (Rattus norvegicus [14]): Active; Activity (Rattus norvegicus [15]): Active; T (Rattus norvegicus [16]): 3 °C
"O[C@@]1(c2cccc(Cl)c2)CCN2CCCCC2C1 (single isomer, unassigned)",–,–,–,180,–,–,51.4,44.3,–,154.9,166.7,105,96.5,–
"O=C(c1ccc(F)cc1)[C@H]1CCN2CCCC[C@@H]2C1 (single isomer, unassigned)",55.5,Dose-dependent effect,23,86.1,10.2,48.5,–,–,Dose-dependent effect,–,–,–,–,T (Rattus norvegicus [23]): 2.9 °C; Activity (Mus musculus [24]): 65.6%; Activity (Rattus norvegicus [25]): Active; Activity (Rattus norvegicus [26]): inactive; Activity (Rattus norvegicus [27]): Active; Activity (Rattus norvegicus [28]): Active; Activity (Mus musculus [29]): Toxic; Activity (Rattus norvegicus [30]): inactive; Activity (Rattus norvegicus [31]): Active; Activity (Mus musculus [32]): 95.6%; Activity (Rattus norvegicus [33]): Active
"O[C@@]1(c2ccc(Cl)cc2)CCN2CCCCC2C1 (single isomer, unassigned)",–,–,87.6,67.5,22.5,–,–,–,–,–,–,–,–,Activity (Mus musculus [34]): 105.9%; Activity (Rattus norvegicus [35]): inactive; Activity (Mus musculus [36]): 439.6%; Activity (Mus musculus [37]): 101.9%; Activity (Rattus norvegicus [38]): Active; Activity (Rattus norvegicus [39]): Active; Activity (Mus musculus [40]): 526.8%
